# Experimental data as given in ChEMBL document CHEMBL2177011, “Discovery, synthesis, and biological evaluation of orally active pyrrolidone derivatives as novel inhibitors of p53-MDM2 protein-protein interaction” (J Med Chem, 2012).
# Experiments:
# [1] = test system: Mus musculus; experiment: Toxicity in human A549 cells expressing wild type p53 xenografted nude BALB/C mouse assessed as reduction of body weight at 300 mg/kg, po qd for 14 days; format: organism-based; parameters: dose 300 mg/kg, route oral; details: in vivo, 336 h
# Summary of the method: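 Subcutaneous A549 xenografts (right axilla) in male BALB/C nude mice (18−20 g). From day 13 (tumors 100−300 mm³), the compound was given by gavage once daily for 14 days (6 animals per group; vehicle control group). Body weight was recorded every 4 days during treatment.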
# [2] = test system: A549; experiment: Antitumor activity against human A549 cells expressing wild type p53 xenografted in nude BALB/C mouse assessed as inhibition of tumor growth at 300 mg/kg, po qd for 14 days; format: functional; details: A549, 336 h, read-out: TGI
# Summary of the method: (§1)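 Male BALB/C nude mice (18−20 g) had A549 cells implanted subcutaneously in the right axilla. Dosing started on day 13, when tumors reached 100−300 mm³. Mice were randomized (6 per treatment group, 10 controls) and dosed by gavage once daily for 14 days. Caliper tumor volume (TV = 1/2 × a × b²) was taken every 4 days; relative tumor volume was used. Mice were sacrificed on day 29 or 33.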
# [3] = test system: Mus musculus; experiment: Toxicity in nude BALB/C mouse assessed as mortality at 200 mg/kg, po qd for 14 days; format: organism-based; parameters: dose 200 mg/kg, route oral; details: in vivo, 336 h
# Summary of the method: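 Male BALB/C nude mice (18−20 g) carried subcutaneous A549 implants in the right axilla. Dosing began once tumors reached 100−300 mm³, 13 days after implantation. Animals were randomized into groups of 6 per treatment and 10 controls, then given 200 mg/kg by gavage once daily for 14 consecutive days. Body weight was recorded every 4 days. Mice were sacrificed on day 29 or 33.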
# [4] = test system: A549; experiment: Antitumor activity against human A549 cells expressing wild type p53 xenografted in nude BALB/C mouse assessed as inhibition of tumor growth at 200 mg/kg, po qd for 14 days; format: functional; details: A549, 336 h, read-out: TGI; summary of the method: as §1
# [5] = test system: A549; experiment: Induction of apoptosis in human A549 cells expressing wild type p53 after 48 hrs using annexin V-FITC staining by flow cytometry assay; format: functional, cell-based
# Summary of the method: (§2)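 A549 cells (5 × 10⁵ cells/mL) were seeded in six-well plates and treated at 5−20 μM for 48 h. Cells were harvested by trypsinization, washed twice in cold PBS and resuspended in binding buffer. They were stained with annexin V-FITC for 15 min at room temperature, then with PI for 15 min in the dark, and analyzed by flow cytometry; n = 3.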
# [6] = test system: A549; experiment: Induction of apoptosis in human A549 cells expressing wild type p53 at 20 uM after 48 hrs using annexin V-FITC staining by flow cytometry assay; format: functional; summary of the method: as §2
# [7] = test system: A549; experiment: Induction of apoptosis in human A549 cells expressing wild type p53 at 10 uM after 48 hrs using annexin V-FITC staining by flow cytometry assay; format: functional; summary of the method: as §2
# [8] = biological target: Tumour suppressor protein p53/Mdm4 (Homo sapiens, UniProt P04637+O15151); experiment: (§3) Inhibition of p53-MDMX interaction after 1 hr by fluorescence polarization assay; format: protein assay
# [9] = test system: NCI-H1299; experiment: Antiproliferative activity against p53 deficient human NCI-H1299 cells after 72 hrs by MTT assay; format: functional, cell-based; details: NCI-H1299, 72 h
# Summary of the method: (§4)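 Cells seeded at 5−6 × 10⁴ per well and cultured 24 h, then exposed in triplicate wells to a range of compound concentrations for 72 h, with 0.1% DMSO as control. MTT (5 mg/mL solution) was added for 4 h at 37 °C, formazan dissolved in DMSO, absorbance read at 570 nm. Drug-free wells served as blanks; IC50 calculated.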
# [10] = test system: A549; experiment: Antiproliferative activity against human A549 cells expressing wild type p53 after 72 hrs by MTT assay; format: functional, cell-based; summary of the method: as §4
# [11] = test system: U2OS; experiment: Antiproliferative activity against human U2OS cells expressing wild type p53 after 72 hrs by MTT assay; format: functional, cell-based; details: Homo sapiens, U2OS, 72 h; read-out: IC50; summary of the method: as §4
# [12] = test system: SAOS-2; experiment: Antiproliferative activity against p53 deficient human Saos2 cells after 72 hrs by MTT assay; format: functional, cell-based; details: SAOS-2, 72 h; summary of the method: as §4
# [13] = test system: A549; experiment: Induction of apoptosis in human A549 cells expressing wild type p53 at 5 uM after 48 hrs using annexin V-FITC staining by flow cytometry assay; format: functional; summary of the method: as §2
# [14] = biological target: Tumour suppressor protein p53/Mdm4 (Homo sapiens, UniProt O15151); experiment: as §3; format: protein assay
# [15] = biological target: Tumour suppressor p53/oncoprotein Mdm2 (Homo sapiens, UniProt Q00987); experiment: Inhibition of p53-MDM2 interaction after 1 hr by fluorescence polarization assay; format: protein assay
# [16] = Homo sapiens, A549, 72 h, read-out: IC50
# Chain of Tumour suppressor protein p53/Mdm4 (Homo sapiens, UniProt O15151) (P04637 whole entry): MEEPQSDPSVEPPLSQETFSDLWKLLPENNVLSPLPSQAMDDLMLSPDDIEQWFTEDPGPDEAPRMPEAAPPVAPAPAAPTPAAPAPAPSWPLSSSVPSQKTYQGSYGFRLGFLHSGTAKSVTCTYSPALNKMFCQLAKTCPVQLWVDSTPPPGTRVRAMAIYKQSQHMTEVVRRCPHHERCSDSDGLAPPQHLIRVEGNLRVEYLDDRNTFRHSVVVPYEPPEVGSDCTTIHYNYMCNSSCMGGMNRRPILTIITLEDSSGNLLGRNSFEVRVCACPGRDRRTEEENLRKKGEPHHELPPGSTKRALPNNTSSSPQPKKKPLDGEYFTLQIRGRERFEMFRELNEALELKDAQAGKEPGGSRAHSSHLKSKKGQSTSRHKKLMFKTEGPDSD
# Chain of Tumour suppressor protein p53/Mdm4 (Homo sapiens, UniProt O15151) (O15151 whole entry): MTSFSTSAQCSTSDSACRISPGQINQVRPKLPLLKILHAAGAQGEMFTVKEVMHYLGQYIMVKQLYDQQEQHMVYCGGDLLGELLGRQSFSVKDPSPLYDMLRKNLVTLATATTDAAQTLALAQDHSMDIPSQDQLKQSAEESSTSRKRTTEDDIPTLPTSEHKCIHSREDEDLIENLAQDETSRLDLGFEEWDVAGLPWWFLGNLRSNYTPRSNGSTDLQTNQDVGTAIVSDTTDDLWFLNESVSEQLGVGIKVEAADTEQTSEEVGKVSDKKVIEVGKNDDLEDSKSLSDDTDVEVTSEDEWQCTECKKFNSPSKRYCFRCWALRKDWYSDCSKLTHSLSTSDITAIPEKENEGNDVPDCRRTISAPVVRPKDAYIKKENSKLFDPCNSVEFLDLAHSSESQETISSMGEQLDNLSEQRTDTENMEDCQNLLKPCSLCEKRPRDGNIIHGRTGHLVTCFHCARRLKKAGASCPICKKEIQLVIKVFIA
# Chain of Tumour suppressor p53/oncoprotein Mdm2 (P04637 whole entry): as the sequence (P04637 whole entry) above
# Chain of Tumour suppressor p53/oncoprotein Mdm2 (Q00987 whole entry): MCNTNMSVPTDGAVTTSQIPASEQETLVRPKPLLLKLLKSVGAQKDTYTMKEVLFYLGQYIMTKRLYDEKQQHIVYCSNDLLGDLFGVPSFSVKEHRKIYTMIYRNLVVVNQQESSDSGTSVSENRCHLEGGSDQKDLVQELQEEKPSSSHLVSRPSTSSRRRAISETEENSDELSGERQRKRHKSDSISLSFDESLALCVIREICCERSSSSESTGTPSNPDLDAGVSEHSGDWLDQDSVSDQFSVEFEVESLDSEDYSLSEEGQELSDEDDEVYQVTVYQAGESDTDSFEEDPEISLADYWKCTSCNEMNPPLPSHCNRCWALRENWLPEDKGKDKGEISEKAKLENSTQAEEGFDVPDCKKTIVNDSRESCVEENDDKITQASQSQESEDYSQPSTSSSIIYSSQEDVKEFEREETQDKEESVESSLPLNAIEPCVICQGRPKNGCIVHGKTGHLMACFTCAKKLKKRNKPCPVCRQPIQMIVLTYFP
# Chain of Tumour suppressor protein p53/Mdm4 (Homo sapiens, UniProt P04637+O15151) (P04637 whole entry): as the sequence (P04637 whole entry) above
# Chain of Tumour suppressor protein p53/Mdm4 (Homo sapiens, UniProt P04637+O15151) (O15151 whole entry): as the sequence (O15151 whole entry) above
Structure (SMILES),IC50 [9] [µM],IC50 [11] [µM],Ki [14] [µM],Ki [15] [µM],IC50 ([10]; a549),Activity [1],inhibition in vivo at 300 mg/kg [2] [%],Activity [3],inhibition in vivo at 200 mg/kg [4] [%],Activity [5],Activity [6] [%],Activity [7] [%],Ki [8],"IC50 [10, 16] [µM]",IC50 [12] [µM],Activity [13] [%]
C[C@@H](NC1=C(C(=O)c2ccccc2)[C@@H](c2ccc(Br)cc2)N(CCCn2ccnc2)C1=O)c1ccccc1,14.4,28.1,–,–,–,Non-toxic,52.5,Non-toxic,40,Dose-dependent effect,17.85,4.02,Not Active,1.97,27.4,0.63
CCOC1=C(C(=O)c2ccccc2)C(c2ccc(Br)cc2)N(CCCn2ccnc2)C1=O (configuration not stated),28.9,21.9,38.9,0.69,–,–,–,–,–,–,–,–,–,35.2,31.7,–
COc1ccc(C2=N[C@@H](c3ccc(Cl)cc3)[C@@H](c3ccc(Cl)cc3)N2C(=O)N2CCNC(=O)C2)c(OC(C)C)c1 [NUTLIN-3],–,14.3,–,–,–,–,–,–,–,Dose-dependent effect,15.49,6.46,–,–,31.6,0.9
NC1=C(C(=O)c2ccccc2)C(c2ccc(Br)cc2)N(CCCn2ccnc2)C1=O (configuration not stated),168,149,–,0.048,Not Active,–,–,–,–,–,–,–,Not Active,–,107,–
COCCOC1=C(C(=O)c2ccccc2)C(c2ccc(Br)cc2)N(CCCn2ccnc2)C1=O (configuration not stated),–,–,2.11,1.34,–,–,–,–,–,–,–,–,–,–,–,–
CC(C)OC1=C(C(=O)c2ccccc2)C(c2ccc(Br)cc2)N(CCCn2ccnc2)C1=O (configuration not stated),18.9,24.8,–,–,–,–,–,Non-toxic,40,–,–,–,–,8.72,23,–

# Further lines, with some results ahead:
IC50 [9] [µM],IC50 [11] [µM],Ki [14] [µM],Ki [15] [µM],IC50 ([10]; a549),Structure (SMILES),Activity [1],inhibition in vivo at 300 mg/kg [2] [%],Activity [3],inhibition in vivo at 200 mg/kg [4] [%],Activity [5],Activity [6] [%],Activity [7] [%],Ki [8],"IC50 [10, 16] [µM]",IC50 [12] [µM],Activity [13] [%]
–,–,9.32,6.97,–,CCCOC1=C(C(=O)c2ccccc2)C(c2ccc(Br)cc2)N(CCCn2ccnc2)C1=O (configuration not stated),–,–,–,–,–,–,–,–,–,–,–
19.9,22.4,17.9,0.49,–,O=C(C1=C(OC2CCCCC2)C(=O)N(CCCn2ccnc2)C1c1ccc(Br)cc1)c1ccccc1 (configuration not stated),–,–,–,–,–,–,–,–,31.2,29.7,–
